Assay [1] has as its system Candida albicans. Nature of the assay: In vitro evaluation of minimum inhibitory concentration against Candida albicans 76. In kind it is functional. Summed up: (§1)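 Stocks are 800 μg/mL in 50% ethanol. Each plate gets 10 μL of inoculum at 10^5 cfu/mL. Incubation at 25 °C, 48 h for yeasts and 120 h for dermatophytes and molds. Organisms are ATCC strains or clinical isolates.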

The test system of assay [2] is Nakaseomyces glabratus. Nature of the assay: In vitro evaluation of minimum inhibitory concentration against Torulopsis glabrata 78. In kind it is functional. Summed up: as §1
Assay [3] has as its system Mus sp. Nature of the assay: In vivo evaluation of % survival rate after peroral administration on 3rd day at dose 1 mg/kg. In kind it is functional. Particulars: Mus sp., po.
For assay [4], the system named is Candida albicans. Nature of the assay: In vivo evaluation of minimum inhibitory concentration against Candida albicans 60. In kind it is functional. The method, boiled down:
(§2)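 Broth macrodilution MIC following NCCLS M27-P, in RPMI-1640 buffered with 0.165 M MOPS. Fluconazole was dissolved in water and other drugs in DMSO. C. parapsilosis ATCC 22019 served as the reference strain in every run. MIC was the lowest concentration giving turbidity at or below the 80% inhibition standard.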

Assay [5] relates to Kluyveromyces marxianus. Nature of the assay: In vivo Evaluation of minimum inhibitory concentration against Candida pseudotropicalis 13. In kind it is functional. Summed up:
as §1

Assay [6] relates to Nannizzia gypsea. Nature of the assay: In vitro evaluation of minimum inhibitory concentration against Microsporum gypseum 22. The class given is functional. Summed up:
as §1

Assay [7] deals with Meyerozyma guilliermondii. Nature of the assay: In vitro evaluation of minimum inhibitory concentration against Candida guilliermondii 26. The class given is functional. The method, boiled down: as §1
The test system of assay [8] is Trichophyton benhamiae. Nature of the assay: In vitro evaluation of minimum inhibitory concentration against Trichophyton mentagrophytes 23. In kind it is functional, Arthroderma benhamiae. The method, boiled down: as §1
Assay [9] relates to Mus sp. Nature of the assay: In vivo evaluation of % survival rate after peroral administration on 5th day at dose 1 mg/kg. Particulars: Mus sp., po. The class given is functional.
Assay [10] concerns Candida albicans. Nature of the assay: In vivo evaluation of minimum inhibitory concentration against Candida albicans 406. In kind it is functional. The method, boiled down:
as §2

Assay [11] relates to Mus sp. Nature of the assay: In vivo evaluation of % survival rate after peroral administration on 7th day at dose 1 mg/kg. Particulars: Mus sp., po. In kind it is functional.
Assay [12] deals with Microsporum canis. Nature of the assay: In vitro evaluation of minimum inhibitory concentration against Microsporum canis 47. In kind it is functional. Summed up: as §1
Assay [13] deals with Candida parapsilosis. Nature of the assay: In vitro evaluation of minimum inhibitory concentration against Candida parapsilosis 61. In kind it is functional. Summed up: as §1
The test system of assay [14] is Candida tropicalis. Nature of the assay: In vitro evaluation of minimum inhibitory concentration against Candida tropicalis 2.11. In kind it is functional. Particulars: Candida tropicalis; read-out: MIC. Summed up: as §1
The test system of assay [15] is Mus sp. Nature of the assay: In vivo evaluation of % survival rate after peroral administration on 9th day at dose 1 mg/kg. In kind it is functional. Particulars: Mus sp., po.
Assay [16] has as its system Aspergillus fumigatus. Nature of the assay: In vitro evaluation of minimum inhibitory concentration against Aspergillus fumigatus 33. The class given is functional. Summed up: as §1
Assay [17] relates to Pichia kudriavzevii. Nature of the assay: In vitro evaluation of minimum inhibitory concentration against Candida krusei 70. The class given is functional. Summed up:
as §1

For assay [18], the system named is Aspergillus flavus. Nature of the assay: In vitro evaluation of minimum inhibitory concentration against Aspergillus flavus 19. The class given is functional. Particulars: Aspergillus flavus; read-out: MIC. The method, boiled down: as §1
The subject of assay [19] is Trichophyton rubrum. Nature of the assay: In vitro evaluation of minimum inhibitory concentration against Trichophyton rubrum 90. The class given is functional. The method, boiled down: as §1
The subject of assay [20] is Aspergillus niger. Nature of the assay: In vitro evaluation of minimum inhibitory concentration against Aspergillus niger 18. In kind it is functional. Particulars: Aspergillus niger; read-out: MIC. The method, boiled down:
as §1

Assay [21] has as its system Rhodotorula mucilaginosa. Nature of the assay: In vitro evaluation of minimum inhibitory concentration against Rhodotorula rubra 16. The class given is functional. As to conditions: Rhodotorula mucilaginosa; read-out: MIC. The method, boiled down: as §1
The test system of assay [22] is Mus sp. Nature of the assay: In vivo evaluation of % survival rate after peroral administration on 3rd day at dose 2.5 mg/kg. The class given is functional. Particulars: route oral, 2.5 mg/kg.
The subject of assay [23] is Mus sp. Nature of the assay: In vivo evaluation of % survival rate after peroral administration on 5th day at dose 2.5 mg/kg. Particulars: route oral, 2.5 mg/kg. In kind it is functional.
Assay [24] has as its system Mus sp. Nature of the assay: In vivo evaluation of % survival rate after peroral administration on 9th day at dose 2.5 mg/kg. As to conditions: route oral, 2.5 mg/kg. The class given is functional.
Assay [25] relates to Mus sp. Nature of the assay: In vivo evaluation of % survival rate after peroral administration on 7th day at dose 2.5 mg/kg. In kind it is functional. Particulars: route oral, 2.5 mg/kg.
Where [26] appears, read: Candida albicans, read-out: MIC.

Converted amounts (≈) assume the structure as drawn.

In general, MIC refers to the smallest concentration in the dilution series that meets the test's criterion for growth inhibition.

With `C[C@H]1N(C(=O)c2ccc(OCC(F)(F)C(F)F)cc2)C[C@H](O)O[C@@]1(Cn1cncn1)c1ccc(F)cc1F` (racemic), the minimum inhibitory concentration (MIC) was 80 µg/mL (≈ 147 µM) in [1] (setting [26]); over 80 µg/mL in [2] (Nakaseomyces glabratus, read-out: MIC); 5 µg/mL (≈ 9.18 µM) in assay [4] (setting [26]); 0.63 µg/mL (≈ 1.16 µM) in assay [5] (Kluyveromyces marxianus, in the assay text read “In vitro” for “In vivo”, read-out: MIC); over 80 µg/mL in assay [6] (Nannizzia gypsea, read-out: MIC); 80 µg/mL (≈ 147 µM) in [7] (Meyerozyma guilliermondii, read-out: MIC). Further, the MIC in [8] (Trichophyton benhamiae, read-out: MIC) is over 80 µg/mL; in assay [10] (setting [26]), 1.25 µg/mL (≈ 2.3 µM); in assay [12] (Microsporum canis, read-out: MIC), over 80 µg/mL; in assay [13] (Lodderomyces parapsilosis, read-out: MIC), 10 µg/mL (≈ 18.4 µM); in [14] it was 80 µg/mL (≈ 147 µM); in [16] (Aspergillus fumigatus, read-out: MIC), over 80 µg/mL. For the same compound, the MIC in assay [17] (Pichia kudriavzevii, read-out: MIC) is over 80 µg/mL; in assay [18], over 80 µg/mL; in [19] (Trichophyton rubrum, read-out: MIC), over 80 µg/mL; in assay [20], over 80 µg/mL; in [21], over 80 µg/mL. Besides, the survival at 1 mg/kg in assay [3] is 80%; in assay [9] it was 50%; in assay [11], 0%; in assay [15], 0%.

As for `C[C@H]1N(C(=O)c2ccc(C(F)(F)F)cc2)CCO[C@@]1(Cn1cncn1)c1ccc(F)cc1F` (stereo in doubt; (+)-41), the MIC in [1] is over 80 µg/mL; in assay [2], over 80 µg/mL; in assay [4] it was over 80 µg/mL; in [5], 10 µg/mL (≈ 21.4 µM); in assay [6] it was over 80 µg/mL; in assay [7], over 80 µg/mL. The MIC in assay [8], in assay [10], in assay [12], in assay [13], in [16] and in [17] was over 80 µg/mL each time. This compound also returned a minimal inhibitory concentration (MIC) in assay [19] of 80 µg/mL (≈ 172 µM). Further, the Survival in assay [22] is listed as 10%; in assay [23] it was 0%; in assay [24] it was 0%; in assay [25] it was 0%.
